Shown are actives, neighbours in structure and some others; about 4% of the full set was active somewhere.
TAAR1 antagonist – antagonists of human TAAR1; actives 1.5% (n = 360,000); AID 624466; inhibition, % at 3 µM; CHO RD-HGA16 TAAR1, Fluo-8 calcium fluorescence, antagonist; Q96RJ0;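 active = inhibition above a per-plate cutoff, the mean inhibition of test compounds on that plate plus 3 SD, cut at about 49% in these data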
Target sequence (Q96RJ0 whole entry, looked up): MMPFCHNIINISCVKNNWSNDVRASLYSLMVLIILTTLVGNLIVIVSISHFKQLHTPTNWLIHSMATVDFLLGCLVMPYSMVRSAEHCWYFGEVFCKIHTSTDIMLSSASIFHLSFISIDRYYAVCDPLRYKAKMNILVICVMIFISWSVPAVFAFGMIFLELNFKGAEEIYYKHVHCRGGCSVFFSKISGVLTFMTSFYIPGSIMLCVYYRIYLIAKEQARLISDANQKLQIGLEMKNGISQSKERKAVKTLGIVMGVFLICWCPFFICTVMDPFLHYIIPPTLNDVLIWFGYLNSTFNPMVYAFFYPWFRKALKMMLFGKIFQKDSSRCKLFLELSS
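Assay system: CHO-derived RD-HGA16 cells stably expressing human TAAR1 plus Gα16. Timing: 140 s kinetic read after compound, 140 s after agonist. Technique: kinetic Fluo-8 calcium fluorescence measurement. Measure: % inhibition of agonist calcium response.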
TAAR1 agonist – agonists of human TAAR1; activation, % at 3 µM; CHO RD-HGA16 TAAR1, Fluo-8 calcium fluorescence; vehicle wells 0%, saturating PEA agonist 100%; AID 624467; Q96RJ0; actives 0.99% (n = 360,000);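 active = activation above the mean activation of all test compounds in the run plus 3 SD, cut at about 38% in these data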
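Test system: RD-HGA16 (CHO) cells co-expressing Gα16 and hTAAR1; dosing: one-point dosing at 3 µM (nominal); timing: 17-24 h seeding, 75 min 37 °C dye, 30 min RT; signal: kinetic Fluo-8 calcium fluorescence; read-out basis: % activation relative to PEA EC100 response; controls: DMSO and PEA EC100; replicates: n 1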
GPR7 antag – human neuropeptides B/W receptor 1 antagonism. P48145. GPR7-expressing cells, fluorescence antagonist assay. inhibition, % at 4.4 µM. actives 1.1% (n = 290,000). AID 1861; in the data active = inhibition above about 16%, passing the limit was not always enough;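 note: cells stimulated with the agonist NPW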
Target sequence (P48145 whole entry, looked up): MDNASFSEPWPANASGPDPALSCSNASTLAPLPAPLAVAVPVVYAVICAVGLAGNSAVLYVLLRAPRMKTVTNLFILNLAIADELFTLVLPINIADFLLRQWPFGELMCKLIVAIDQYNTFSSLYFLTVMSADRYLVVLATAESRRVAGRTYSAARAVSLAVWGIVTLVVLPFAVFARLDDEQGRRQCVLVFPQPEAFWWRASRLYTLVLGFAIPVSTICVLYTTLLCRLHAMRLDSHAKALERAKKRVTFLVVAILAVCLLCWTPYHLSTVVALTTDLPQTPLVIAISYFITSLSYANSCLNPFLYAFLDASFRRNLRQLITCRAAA
DAGLB inhibitor – blocks human DAGLB lipase activity. HEK293T DAGLB membrane lysate, EnzChek fluorogenic substrate. inhibition, % at 5.17 µM. actives 0.059% (n = 340,000). AID 504411; in the data active = inhibition above about 34%
MPTP inh – blocks calcium-induced mitochondrial swelling | AID 602449 | actives 1.4% (n = 360,000) | inhibition, % at 10 µM | isolated mouse mitochondria, Ca2+ swelling absorbance, 30 min;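 active = inhibition of 50% or more, scaled per plate between neutral and stimulator controls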
GPR7 antag cf – confirmation of human GPR7 antagonists; shares compounds with GPR7 antag; GPR7-expressing cells, calcium fluorescence antagonist mode; inhibition, % at 4.4 µM; actives 52% (n = 2,400); AID 1952; in the data active = inhibition above about 24%;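 note: stimulated with the GPR7 agonist NPW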
MCHR1 antag – counter-screen for GPR7 antagonists: antagonists of human MCHR1. shares compounds with GPR7 antag. MCHR1-expressing cells, fluorescence antagonist assay. inhibition, % at 4.4 µM. actives 62% (n = 2,400). AID 2148; in the data active = inhibition above about 22%
Hits are given with their value; 0 = inactive; - = not tested or not shown; ! = repeats disagree.

SMILES	TAAR1 antagonist	TAAR1 agonist	GPR7 antag	DAGLB inhibitor	MPTP inh	GPR7 antag cf	MCHR1 antag
Cn1c(=O)oc2cc(S(=O)(=O)N3CCN(c4ccccn4)CC3)ccc21	0	0	26	0	0	0	0
O=C1N[C@@H](Cc2ccccc2)COC(=O)[C@H](Cc2ccc(F)cc2)C/C=C\C[C@@H]1CC(=O)N(CCO)Cc1ccccc1	0	0	-	0	0	-	-
CN(C)C1=NC[C@H](Cc2ccccc2)N1CC1CCC(C(C)(C)C)CC1 (some centres undefined)	-	-	45	0	0	41	0
CC(C)(C)OC(=O)N1CCC[C@H]1C(=O)NCc1ccc(F)cc1F	0	0	-	-	0	-	-
C(=C\c1ccccc1)/CN1CCN(C(CCc2ccccc2)c2nnnn2C2CCCC2)CC1 (centres undefined)	0	0	-	-	0	-	-
Cc1ccccc1OC(C)C(=O)N1CCC(Cc2ccccc2)CC1 (centres undefined)	0	0	28	0	0	0	36
Cc1ccc([C@@H]2CC=C(C(=O)O)[C@H](c3ccc(Cl)cc3)N2S(=O)(=O)c2ccc(C)cc2)cc1	0	0	-	0	0	-	-
CC(C)c1ccc(NC(=O)[C@H](Cc2c[nH]c3ccccc23)NC(=O)[C@@H]2Cc3ccccc3CN2)cc1	0	0	27	0	0	0	0
O=C(O)[C@@H]1CSC2c3ccccc3C(=O)N21 (some centres undefined)	0	0	0	0	0	-	-
O=C(CN1C(=O)c2cccc3cccc1c23)N1CCc2ccccc2C1	0	0	0	0	0	-	-
O=C(C#Cc1ccccc1)c1ccco1	0	0	56.3	0	0	57.6	66.4
COC(=O)[C@H](C)[C@@H]1C[C@@]1(C)[C@@H](NC(=O)OCc1ccccc1)c1ccccc1	0	0	0	0	0	-	-
COc1ccccc1-c1ncn(Cc2cccc(-c3ccccc3)c2)c1-c1cc(C)cc(C)c1	0	0	-	-	0	-	-
CCn1c(CNC(=O)C2CCCCC2)cc2cc(C)ccc21	0	0	28.5	0	0	0	0
COCCCN1C(=O)c2ccc(C(=O)OCC(=O)NCCc3ccccc3)cc2C1=O	0	0	0	0	0	-	-
COc1ccc(/C=N/Nc2ccc([N+](=O)[O-])cc2)cc1O	0	40	30	0	0	37	41
CCOC(=O)Cn1cc(/C=N/NC(=O)c2cc3ccccc3o2)c2ccccc21	0	0	25.6	0	0	0	28.2
O=C(COC(=O)/C=C/c1cccc(F)c1)NC1CCCC1	0	0	-	0	0	-	-
CC(=O)c1cccc(NC(=O)c2ccc(N(C)S(=O)(=O)c3ccc(C)cc3)cc2)c1	54.9	0	30.5	0	0	0	37.5
COC(=O)CSc1nnc(-c2ccc(S(=O)(=O)NCc3cccs3)cc2)o1	0	0	22.4	0	0	57.8	38.2
CC(C)(C)OC(=O)C[C@H]1C/C=C\C[C@@H](CC(=O)N(CCO)Cc2ccccc2)C(=O)NC[C@H](c2ccccc2)OC1=O	0	0	-	0	0	-	-
CC1=C(C(=O)N(C)C)CC(CC(=O)NCc2cccs2)C(=O)N1Cc1ccc(C(C)(C)C)cc1 (centres undefined)	0	0	-	-	0	-	-
O=C(Nc1ccc(N2CCN(C(=O)c3ccco3)CC2)c(Cl)c1)c1c(F)c(F)c(F)c(F)c1F	0	0	29.9	0	0	0	78.5
Clc1cccc(-c2nnc(SC/C=C/c3ccccc3)n2Cc2ccco2)c1	-	-	26.6	0	0	43.8	72.4
Cc1noc(C)c1C(=O)N1CCC1(C)C(=O)NS(=O)(=O)c1cccc(Cl)c1 (centres undefined)	0	0	-	-	0	-	-
SMILES	TAAR1 antagonist	TAAR1 agonist	GPR7 antag	DAGLB inhibitor	MPTP inh	GPR7 antag cf	MCHR1 antag
CCOC(=O)NC1(Nc2cccc(Cl)c2)Oc2ccccc2O1	0	0	0	0	0	-	-
Cc1ccc(C2NC(=NCc3ccccc3)Nc3nc(C)cc(=O)n32)cc1 (centres undefined)	0	0	26.5	0	0	0	0
COC(=O)C1=C(C)N(Cc2ccc(C(F)(F)F)cc2)C(=NCc2ccc(C(F)(F)F)cc2)NC1c1ccc(F)cc1 (centres undefined)	0	0	-	-	-	-	-
OC1CCC(Nc2ccn3nc(-c4cccc(Cl)c4)cc3n2)CC1 (centres undefined)	0	0	-	-	0	-	-
COc1ccc(N=C2S/C(=C\c3ccc(Cl)c([N+](=O)[O-])c3)C(=O)N2CCN(C)C)cc1	0	0	48.5	0	0	64.8	59.4
Cc1cccc(-c2nc(=S)c3c(n2Cc2ccco2)CCCC3)c1	0	0	28	0	0	0	0
CC(C)NC(=O)CCc1nc2cccnc2n1-c1ccccc1	0	0	56	0	0	0	0
NC(=O)c1cccc(Nc2nc(C(N)CCc3ccccc3)cs2)n1 (centres undefined)	0	0	-	-	0	-	-
Cc1nn(C)cc1/C=N\NC(=O)Cc1ccc([N+](=O)[O-])cc1	0	0	23.8	0	0	0	0
CN1CCN(CC(=O)Nc2c(C(=O)C3CC3)oc3ccccc23)CC1	0	0	21.1	0	0	0	0
CCOC(=O)/C(C)=C1\NC(C)(C)Cc2ccccc21	0	0	23.9	0	0	0	0
Cc1ccc(Cn2c(=N)n(CC(O)COc3ccccc3)c3ccccc32)cc1 (centres undefined)	0	0	29.1	0	0	43.1	70.6
Cc1ccc(NC(=O)CN2CCN(S(=O)(=O)c3ccc4c(c3)OCCO4)CC2)c(C)c1	0	0	-	0	0	-	-
Cc1cccc(-n2ncc3c2CCCC3NC(=O)c2ccc[n+]([O-])c2)c1C (centres undefined)	0	0	0	0	0	-	-
N=c1n(CCN2CCCCC2)c2ccccc2n1CC(O)c1cccc(Br)c1 (centres undefined)	0	0	24.6	0	0	48.1	43.3
Nc1[nH]c(C(=O)c2ccccc2)c(-c2cccc3ccccc23)c1C(=O)NCc1ccc(Cl)cc1Cl	0	0	-	-	-	-	-
Cc1c(NC(=O)Nc2cccs2)cccc1[N+](=O)[O-]	0	0	35.6	0	0	0	35.8
CC1CCN(C(=O)c2ncn3c2C(=O)N[C@H](C)C3)CC1	0	0	-	-	-	-	-
Cc1ccc(S(=O)(=O)N2C(c3ccccc3)CC(=O)C3CN(S(=O)(=O)c4ccc(Cl)cc4)C(c4ccccc4)CC32)cc1 (centres undefined)	0	0	-	-	0	-	-
Fc1ccccc1Cc1noc(CN2CCN(c3ccc(Cl)cn3)CC2)n1	0	0	21	0	0	0	26
Cc1ccc(NC(=O)Cn2cccc2)cc1C	0	0	0	0	0	-	-
CN(Cc1ccccc1)Cc1c(O)ccc2ccccc12	0	0	0	0	0	-	-
COc1cccc(CNC(=O)[C@@H]2CCCN2C(=O)[C@H]2CCCCN2C(=O)c2cccs2)c1	0	0	-	-	0	-	-
O=C(Oc1ccc(C(=S)N2CCC(O)CC2)cc1)c1ccc(Cl)cc1	0	0	26	0	0	34	38
CCS(=O)(=O)c1nc(S(=O)(=O)c2ccc(C)cc2)c(N2CCC(C)CC2)s1	0	0	21.7	0	0	0	49.3
O=C(NC1CCCCC1)C(c1ccc(F)cc1)N(Cc1ccco1)C(=O)c1ccccn1 (centres undefined)	0	0	26	0	0	0	0
